Most compounds without a hit are left out; they make up all but 6.7% or so of the library.
CHOP inh: inhibitors of CHOP induction in ER stress response. CHO-K1 CHOP-promoter luciferase, tunicamycin-induced, 15-18 h. inhibition, % at 10 µM. 220,000 tested, 3.8% active. AID 2732;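 active = compounds that reduced the stress-induced luciferase reporter signal by more than about 70% of percent inhibition, limit read from the data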
CSC inhib: blocks cancer stem cells. cancer stem cell-like cells viability, luminescence. inhibition, % at 7.5 µM. 300,000 tested, 1.1% active; in the data active = inhibition above about 75%; inconclusive = no clear call, values can overlap the other calls; tested in HMLE shEcad cells
T cruzi inh: blocks replication of Trypanosoma cruzi; T. cruzi beta-gal in NIH3T3, luminescence, 90 h; 300,000 tested, 1.4% active; inhibition, % (concentration not given with the values); AID 1885;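 active = mean inhibition across valid replicates above about 55%, limit read from the data; inconclusive = mean below that limit but half or more replicates reach it; inactive = mean below it, under half of replicates reach it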;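 note: signal also drops with host cell toxicity which is not excluded here; higher percent means less beta-gal luminescence so fewer parasites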
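compound dosing = single 50 nL compound addition per well in DMSO | material = NIH/3T3 host cells with β-galactosidase reporter T. cruzi | input = 5,000 host fibroblasts per well | timing = ≥90 h infection period, 3 h prior cell attachment | read-out basis = percent inhibition of parasite-derived β-gal signal | detection = GalScreen β-gal luminescence, detergent lysis, 60 min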
NR3A LBD binder: modulates the human NR3A ligand-binding domain; NR3A LBD differential scanning fluorimetry, Tm shift; 0% = protein alone, 100% = glycine-bound protein; Tm shift relative to glycine control, % at 25 µM; 340,000 tested, 2.5% active; AID 1259313;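 active = melting temperature shift of at least 10% of the positive control shift, at one fixed dose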
PREPL inhibitor: inhibits the human prolyl oligopeptidase-like enzyme; recombinant PREPL, fluorescence polarization activity-based probe; inhibition, % at 5.96 µM; 320,000 tested, 0.68% active; AID 2751; in the data active = inhibition above about 43%
Target sequence (Q4J6C6 whole entry, looked up): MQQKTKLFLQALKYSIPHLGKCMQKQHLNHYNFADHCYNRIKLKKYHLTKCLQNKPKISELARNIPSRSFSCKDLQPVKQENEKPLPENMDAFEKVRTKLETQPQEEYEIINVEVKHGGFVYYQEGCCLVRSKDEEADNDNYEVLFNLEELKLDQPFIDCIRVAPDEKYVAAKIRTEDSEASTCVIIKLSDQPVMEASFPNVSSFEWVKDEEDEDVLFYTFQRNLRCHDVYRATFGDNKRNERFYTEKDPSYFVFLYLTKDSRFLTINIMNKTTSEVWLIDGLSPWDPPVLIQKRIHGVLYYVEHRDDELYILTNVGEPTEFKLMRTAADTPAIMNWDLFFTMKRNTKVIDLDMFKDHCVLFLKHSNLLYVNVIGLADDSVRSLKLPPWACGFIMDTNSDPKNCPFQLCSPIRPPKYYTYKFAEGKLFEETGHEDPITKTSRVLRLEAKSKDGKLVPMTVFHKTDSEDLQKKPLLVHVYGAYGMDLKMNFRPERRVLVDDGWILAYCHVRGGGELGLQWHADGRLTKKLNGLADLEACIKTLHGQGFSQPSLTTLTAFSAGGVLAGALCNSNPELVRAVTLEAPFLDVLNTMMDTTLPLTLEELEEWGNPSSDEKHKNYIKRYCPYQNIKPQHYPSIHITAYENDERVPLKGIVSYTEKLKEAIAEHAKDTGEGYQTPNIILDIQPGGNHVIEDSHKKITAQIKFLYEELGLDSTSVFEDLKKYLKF
Beta cell apopt: beta cell apoptosis inhibition; AID 435005; protection from apoptosis, % (concentration not given with the values); INS-1E cytokine-induced death, ATP luminescence, 48 h; percent of positive-control rescue, neutral wells zero; 300,000 tested, 0.8% active;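 active = Every replicate reaches about 75%, or at least half do and their mean reaches it too, limit read from the data; inconclusive = At least half of replicates reach the limit but their mean does not; inactive = Under half of replicates reach the limit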;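 note: higher means more ATP so stronger rescue from cytokine killing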
Large screens that a line does not name were inactive.

O=C(Nc1ccncc1)Nc1cc(Cl)ccc1Cl	T cruzi inh 57.2 (no result: CHOP inh, PREPL inhibitor)
O=C(OCC(=O)N1CCc2ccccc21)c1ccc(Br)o1	none (no result: CHOP inh, T cruzi inh)
COc1ccc(Cl)cc1Nc1nnc(-c2ccncc2)s1	none (no result: CHOP inh, CSC inhib, Beta cell apopt)
COC(=O)c1cc(NS(=O)(=O)c2ccc(C)c3ccccc23)ccc1N1CCOCC1	none
Nc1nonc1-n1nnc(C(=O)N/N=C/C=C/c2ccccc2)c1CSC1=NCCS1	NR3A LBD binder 16
Cc1occc1C(=O)Nc1nnc(-c2cccs2)s1	CHOP inh 81.3
Cn1c(C(=O)N2CCN(c3ccccc3)CC2)cc2cc(Cl)ccc21	none (no result: CHOP inh)
COc1ccc(C(=O)N/N=C/c2cc3ccccc3[nH]c2=S)cc1	none
Cc1ccc(NC(=O)CSc2ccc(C(N)=O)cc2[N+](=O)[O-])cc1	NR3A LBD binder 25.1
O=C(C1CCCN(Cc2ccc(Cl)cc2)C1)N1CCCCC1 (configuration not stated)	T cruzi inh 57 (no result: CHOP inh)
COc1ccc(CN2CCNC(=O)C2CC(=O)NCCCC2CCCC2)c(F)c1 (configuration not stated)	none (no result: CHOP inh)
CC(C)(C)c1cc(NS(=O)(=O)c2ccc(Br)s2)no1	none (no result: CHOP inh)
O=C(Nc1nnc(S(=O)(=O)N2CCCCC2)s1)c1cccc(Br)c1	none (no result: CHOP inh)
O=C(Nc1ccc2nc(-c3ccco3)[nH]c2c1)c1cccs1	NR3A LBD binder 13
C[C@@H]1NS(=O)(=O)[C@H]2C[C@@H]3C=C[C@]2(O3)[C@H]1OC(=O)Nc1ccc(C(F)(F)F)cc1[N+](=O)[O-]	none (no result: CHOP inh, T cruzi inh)
CCSc1nnnn1-c1ccccc1	none
O=C(O)CCC(=O)Nc1ccc(-c2nc3ccc(C(=O)c4ccccc4)cc3[nH]2)cc1	none (no result: CHOP inh)
O=C(NCCCn1ccnc1)c1ccc(Cl)c(Cl)c1	none (no result: CHOP inh)
Cc1ccc(S(=O)(=O)Oc2cc(N)c3c(n2)CCC3)cc1	none
CN(C)c1ccc(C(=O)C(=O)c2ccccc2)cc1	none (no result: CHOP inh)
CCCCCCCCCc1nc2sc3c(c2c(=O)n1NC(=O)c1ccccc1[N+](=O)[O-])CC(C)(C)OC3	CSC inhib 107.4, NR3A LBD binder 19.6
Cc1cc(C)n(CCc2nc(-c3ccc(C(C)(C)C)cc3)cs2)n1	NR3A LBD binder 11.5
COc1cc(C(=O)c2c(C)c(CCC#N)n3ccccc23)cc(OC)c1OC	none
COc1ccc(N2C(=O)c3ccc(C(=O)Nc4ccc(NC(C)=O)cc4)cc3C2=O)cc1	none (no result: CHOP inh)
Clc1ccccc1-c1nc(-c2ccccc2)n[nH]1	none
O=c1c2ccccc2nc(COc2ccccc2)n1/N=C/c1cc([N+](=O)[O-])ccc1O	CSC inhib 75, NR3A LBD binder 22, Beta cell apopt 79
Cc1ccc(N(CC(=O)NCC2CCCO2)C(=O)CCC(=O)Nc2nccs2)cc1C (configuration not stated)	none (no result: CHOP inh)
COc1ccc(N(CCCN2C(=O)c3cccc4cccc(c34)C2=O)C(=O)c2cccnc2)cc1	T cruzi inh 67.9 (no result: Beta cell apopt)
CCCSc1cc(NCCOC(C)=O)c([N+](=O)[O-])c2nonc12	NR3A LBD binder 13.4
CCCOc1ccc(C(=O)Nc2cc(S(=O)(=O)N3CCOCC3)ccc2N2CCN(CC)CC2)cc1OC	none (no result: CHOP inh, CSC inhib, T cruzi inh, PREPL inhibitor, Beta cell apopt)
CCc1ccc(C(=O)COC(=O)CNC(=O)Cc2ccccc2)cc1	none (no result: CHOP inh)
N=c1ccn(CC(=O)c2ccc(-c3ccccc3)cc2)cc1	T cruzi inh 57.8, Beta cell apopt 133.9
O=C(CC1Sc2ncnn2C1=O)Nc1ccc(Cl)cc1 (configuration not stated)	none
CCC(=O)Nc1ccc(C(=O)N/N=C/c2cc(Br)c(OC)cc2OC)cc1	NR3A LBD binder 24
COc1ccc(S(=O)(=O)Nc2ncccn2)cc1	none (no result: CHOP inh)
CC(NC(=O)Nc1nnc(C(F)(F)F)s1)(C(F)(F)F)C(F)(F)F	CHOP inh 89, Beta cell apopt 120
CSc1nc2c(c(-c3ccc(O)cc3)c1C#N)CCC2	CHOP inh 86
COc1ccccc1NC(=O)Nc1ccc(Cl)c(S(=O)(=O)Nc2ccccc2OC)c1	NR3A LBD binder 11
CC[C@@]1(O)C(=O)OCc2c1cc1n(c2=O)Cc2cc3c(N)cccc3nc2-1	Beta cell apopt 98
COC(=O)C(Cc1ccc(OC(=O)c2ccc(C)cc2)cc1)N1Cc2ccccc2C1=O (configuration not stated)	NR3A LBD binder 14.0
CC(C)(C)OC(=O)[C@H](Cc1ccccc1)NC(=O)c1[nH]cnc1C(=O)Nc1ccc(Cl)cc1	CSC inhib 120
CC(=O)Nc1ccccc1N(CC(O)Cn1c2ccccc2c2ccccc21)S(=O)(=O)c1ccc(C)cc1 (configuration not stated)	NR3A LBD binder 13
O=C(c1ccc2oc(CCc3ccccc3)nc2c1)N1CC[C@H](O)C1	none (no result: CHOP inh)
Oc1ccc(Cl)cc1/C=C/c1ccc2cccc(O)c2n1	CHOP inh 94, NR3A LBD binder 30 (no result: CSC inhib, PREPL inhibitor, Beta cell apopt)
C/C(=N\Nc1cc(-c2ccccc2)nc(-c2ccc(Br)cc2)n1)c1cccc(N)c1	NR3A LBD binder 29.0 (no result: CHOP inh)
O=C(NC(=O)c1ccccc1)Nc1ccc(-c2cnco2)cc1	none
COC(=O)Nc1nc(-c2cc(Cl)ccc2Cl)cs1	T cruzi inh 80.1 (no result: CSC inhib, Beta cell apopt)
Cc1cc(OCC(=O)N[C@@H](Cc2ccccc2)c2nc3ccccc3[nH]2)ccc1Cl	CHOP inh 72.0
O=[N+]([O-])c1cccc(S(=O)(=O)c2ccc(NCCO)c([N+](=O)[O-])c2)c1	none
COc1ccc(N/N=C(\C#N)C(=N)N2CCCCC2)cc1	none
Cc1ccc(C)c(-c2csc(N)c2C(=O)OC(C)C)c1	CHOP inh 79.7, CSC inhib inconclusive
CCOc1cc(/C=C2/C(=O)N(c3ccccc3)N=C2C)ccc1OC(=O)c1ccco1	PREPL inhibitor 45.5
COCCNC(=O)/C(C#N)=c1\s/c(=C\c2ccccc2OC(F)F)c(=O)n1Cc1ccccc1	CHOP inh 94.6 (no result: NR3A LBD binder)
CCOc1cc(C2c3c(oc4cc(C)c(Cl)cc4c3=O)C(=O)N2Cc2ccco2)ccc1O (configuration not stated)	CHOP inh 95.8
CCOc1cccc(-c2c(C(=O)N/N=C(\C)c3ccccn3)nnn2-c2nonc2N)c1	T cruzi inh inconclusive, NR3A LBD binder 30.6 (no result: CHOP inh, Beta cell apopt)
Cc1occc1C(=O)Nc1nccs1	none
O=C(Nc1ccc(Cc2ccncc2)cc1)c1ccc(Cl)c([N+](=O)[O-])c1	none
CN(C(=O)CN1C(=O)C2C3CC(C(Br)C3Br)C2C1=O)C1CCCCC1 (configuration not stated)	none (no result: CHOP inh, Beta cell apopt)
Cc1[nH]n(-c2ccc(F)cc2)c(=O)c1/C=N/c1sc2c(c1C#N)CCCC2	CHOP inh 90.4
